For 72 compounds, inhibition results are on record in PubChem BioAssay AID651740 (Broad Institute, 2012).

The campaign covered roughly 5,600 compounds. About 1,200 (21%) were called active. Not shown: some 3% with an inconclusive outcome.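 The calls were made as follows: active = mean inhibition above about 95%, with at least 55% of replicates also reaching it (limit read from the data); inconclusive = meets just one of the two conditions; inactive = meets neither condition.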 Only a sample is shown.

This test is described as follows: Trypanosoma cruzi growth blockers in host fibroblasts – NIH3T3 host cells, beta-gal parasites, cherry-pick, set 2, confirmation (AID 651740).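 Also: plate controls were neutral control median for no effect and positive control median for full effect.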 As to conditions: T. cruzi beta-gal in NIH3T3, GalScreen luminescence, 90 h; at 2.09 µM; active compounds read high. In outline:
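Test system: beta-gal T. cruzi in mouse NIH/3T3 fibroblasts. Quantity: 5,000 host cells per well. Buffer or medium: DMEM plus 2% fetal bovine serum, 1% PSG. Reagent: 5000 trypomastigotes per well. Timing: 3 h host cell attachment, then ≥90 h compound-parasite co-culture, 60 min GalScreen. Technique: luminescence, GalScreen.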
The term inhibition denotes the drop in the measured response relative to a control, in per cent. In the case of `COc1ccccc1NC(=O)N1CCCCN2[C@H](C1)[C@H](c1ccc(-c3ccccc3)cc1)[C@@H]2CO`, the inhibition is 65% (inactive).

`Cc1noc(C)c1S(=O)(=O)N(C)C[C@H]1Oc2ccc(N(C)C)cc2CC(=O)N([C@H](C)CO)C[C@@H]1C`: the inhibition is -7.54% (inactive).

Consider `C[C@@H]1CN([C@H](C)CO)C(=O)c2cc(NS(C)(=O)=O)ccc2O[C@@H](C)CCCCO[C@H]1CN(C)S(=O)(=O)c1cn(C)cn1`, for which the inhibition was -5.24% (inactive).

Regarding `CNC[C@@H]1Oc2cc(C#CCC3CCCC3)ccc2S(=O)(=O)N([C@H](C)CO)C[C@H]1C`, the inhibition is 31.6% (inactive). Turning to `O=S(=O)(Cc1ccccc1)N1CCCCN2[C@@H](CO)[C@@H](c3ccc(-c4ccc(F)cc4)cc3)[C@@H]2C1`, the inhibition is 104% (active). On to `COc1ccc(NC(=O)N(C)C[C@@H]2Oc3c(NC(=O)NC4CCCCC4)cccc3C(=O)N([C@@H](C)CO)C[C@@H]2C)cc1`, for which the inhibition is 23.4% (inactive). To `C[C@H](CO)N1C[C@H](C)[C@H](CN(C)S(=O)(=O)c2cccc(F)c2)Oc2ncc(/C=C/c3ccccc3)cc2C1=O` belongs 46.4% (inactive). The result for `C[C@@H]1CN([C@@H](C)CO)C(=O)c2cc(C#Cc3ccccc3)cnc2O[C@H]1CN(C)C(=O)c1ccccn1` reads 62.8% (inactive). The result for `C[C@H](CO)N1C[C@H](C)[C@H](CN(C)S(=O)(=O)c2ccccc2)Oc2ncc(-c3cccc(C(F)(F)F)c3)cc2C1=O` reads 47.5% (inactive).

`COCC#Cc1ccc([C@@H]2[C@H](CO)N3CCCCN(C(=O)CN(C)C)C[C@@H]23)cc1`: the inhibition is 29.5% (inactive). The result for `O=C(Cc1ccccc1)N1CC[C@H]2[C@H](CO)Nc3ccc(-c4ccccc4F)cc3[C@H]21` reads 64.2% (inactive); that for `CCS(=O)(=O)N1CCCCN2[C@@H](CO)[C@@H](c3ccc(-c4ccccc4)cc3)[C@@H]2C1`, 27.5% (inactive); that for `Cc1cc(C(=O)Nc2cccc3c2O[C@@H](CN(C)Cc2ccc(C(=O)Nc4ccccc4N)cc2)[C@H](C)CN([C@@H](C)CO)C3=O)n(C)n1`, 63.4% (inactive). To `O=S(=O)(c1ccccc1)N1CC[C@@H]2[C@@H](CO)Nc3ccc(-c4ccccc4F)cc3[C@@H]21` belongs 98.3% (active).

In the case of `Cc1ccc(-c2ccc([C@H]3[C@H](CO)N4CCCCN(Cc5cncnc5)C[C@@H]34)cc2)cc1`, the inhibition is 50.8% (inactive). To `C[C@H]1CN([C@@H](C)CO)C(=O)c2cccc(NS(=O)(=O)c3cn(C)cn3)c2O[C@@H]1CN(C)CC1CCCCC1` belongs 29.6% (inactive); to `C[C@@H]1CN([C@@H](C)CO)S(=O)(=O)c2ccc(C#CCN(C)C)cc2O[C@H]1CN(C)C(=O)C1CC1`, 98.9% (active). To `O=C(c1cccc(F)c1)N1CC[C@@H]2[C@@H](CO)Nc3ccc(C#Cc4cccc(F)c4)cc3[C@@H]21` belongs 106% (active). With `C[C@@H]1CN([C@@H](C)CO)S(=O)(=O)c2ccc(/C=C/c3ccccc3)cc2O[C@H]1CN(C)Cc1ccccc1`, the inhibition was 106% (active).

As to `C/C=C/c1ccc([C@H]2[C@@H](CNC(C)C)N(c3nc(CC)cs3)[C@H]2CO)cc1`, the inhibition was 89.5% (inactive).

For the compound `O=C(NCC1CCCCC1)[C@H]1[C@H](CO)[C@H]2Cn3c(cccc3=O)[C@H]2N1C(=O)CC1CC1`, the inhibition is 30.6% (inactive). Regarding `C[C@H]1CN([C@@H](C)CO)S(=O)(=O)c2ccc(C#CCN(C)C)cc2O[C@@H]1CN(C)Cc1ccc(F)cc1`, the inhibition is 93.3% (inactive). In the case of `Cc1ccccc1S(=O)(=O)N1CC[C@H]2[C@H](CO)Nc3ccc(-c4cccc(F)c4)cc3[C@H]21`, the inhibition is 93.1% (inactive). To `C[C@H]1CCCCO[C@H](CN(C)Cc2ccccc2)[C@@H](C)CN([C@@H](C)CO)C(=O)c2cc(NC(=O)NC3CCCCC3)ccc2O1` belongs 43.1% (inactive). Consider `C[C@H](O)C#Cc1ccc([C@@H]2[C@H]3CN(S(=O)(=O)c4ccccc4)CCCCN3[C@H]2CO)cc1`, for which the inhibition was -19.2% (inactive). The result for `C[C@@H]1CN([C@H](C)CO)S(=O)(=O)c2ccc(C#CCC3CCCC3)cc2O[C@H]1CN(C)C(=O)CC1CC1` reads 106% (active); that for `C[C@@H]1CN([C@H](C)CO)S(=O)(=O)c2ccc(-c3cccc(C#N)c3)cc2O[C@@H]1CN(C)C(=O)Nc1ccccc1F`, 85.2% (inactive); that for `C[C@@H]1CCCCO[C@H](CN(C)S(=O)(=O)c2ccc(F)cc2)[C@H](C)CN([C@@H](C)CO)C(=O)c2cc(NS(=O)(=O)c3ccccc3)ccc2O1`, 47.8% (inactive). To `O=C(Nc1ccccc1)N1CCCCN2[C@H](CO)[C@@H](c3ccc(C#Cc4ccccn4)cc3)[C@H]2C1` belongs 39.3% (inactive); to `Cc1ccccc1-c1ccc([C@H]2[C@H]3CN(S(=O)(=O)c4ccc(F)cc4)CCCCN3[C@H]2CO)cc1`, 93.8% (inactive).

`CC(C)CC#Cc1ccc2c(c1)O[C@H](CN(C)Cc1ccncc1)[C@H](C)CN([C@H](C)CO)S2(=O)=O`: the inhibition is 89.4% (inactive). To `C[C@H](CO)N1C[C@H](C)[C@H](CN(C)Cc2ccc(C(F)(F)F)cc2)OCCCC[C@H](C)Oc2ccc(NS(=O)(=O)c3ccc(Cl)cc3)cc2C1=O` belongs 104% (active); to `O=C(Nc1ccc(Cl)cc1)N[C@@H]1CC[C@@H](CCNC(=O)c2ccccc2F)O[C@H]1CO`, 36.4% (inactive); to `C[C@@H]1CCCCO[C@H](CN(C)C(=O)Nc2cccc3ccccc23)[C@H](C)CN([C@H](C)CO)C(=O)c2cc(NS(=O)(=O)c3cccs3)ccc2O1`, 52.6% (inactive).

Consider `O=S(=O)(Cc1ccccc1)N1CCCCN2[C@@H](CO)[C@H](c3ccc(-c4cccnc4)cc3)[C@@H]2C1`, for which the inhibition is 62.1% (inactive). Consider `C[C@@H]1CN([C@H](C)CO)C(=O)c2cc(/C=C/c3ccccc3)cnc2O[C@@H]1CN(C)Cc1ccncc1`, for which the inhibition was 2.78% (inactive). With `C[C@H](CO)N1C[C@H](C)[C@H](CN(C)C(=O)C2CCCCC2)Oc2ncc(C#Cc3cccc(F)c3)cc2C1=O`, the inhibition was 44.3% (inactive). The result for `COCC(=O)N(C)C[C@@H]1Oc2ncc(C#Cc3ccccc3OC)cc2C(=O)N([C@@H](C)CO)C[C@H]1C` reads 99.4% (active); that for `CCC(=O)N1CCCCN2[C@H](C1)[C@@H](c1ccc(/C=C/c3ccccc3)cc1)[C@@H]2CO`, 62.7% (inactive); that for `CCC(=O)N1CC[C@@H]2[C@@H](CO)N(C)c3ccc(-c4cccc(OC)c4)cc3[C@@H]21`, 91.1% (inactive). As to `O=C(c1cnccn1)N1CC[C@@H]2[C@H](CO)Nc3ccc(-c4cccc(F)c4)cc3[C@@H]21`, the inhibition was 87.3% (inactive). To `C[C@@H]1CN([C@H](C)CO)C(=O)c2cccc(NC(=O)c3cnccn3)c2O[C@@H]1CN(C)Cc1ccc(C(=O)Nc2ccccc2N)cc1` belongs 82.4% (inactive); to `C[C@@H]1CN([C@H](C)CO)C(=O)c2cc(-c3cncnc3)cnc2O[C@H]1CN(C)C(=O)Nc1ccc2c(c1)OCO2`, -52% (inactive); to `COc1ccc(NC(=O)N(C)C[C@@H]2OCCCC[C@@H](C)Oc3ccc(NS(=O)(=O)c4ccc(Cl)cc4)cc3C(=O)N([C@H](C)CO)C[C@H]2C)cc1`, 44.3% (inactive). To `COc1ccccc1-c1ccc2c(c1)O[C@H](CN(C)S(=O)(=O)c1ccc(C)cc1)[C@@H](C)CN([C@H](C)CO)S2(=O)=O` belongs 91.3% (inactive). The result for `OC[C@@H]1[C@H](c2ccc(C#CC3CC3)cc2)[C@@H]2CN(CCC(F)(F)F)CCCCN12` reads 78.6% (inactive); that for `C[C@@H]1CN([C@H](C)CO)C(=O)c2cc(C#CC3CCCCC3)cnc2O[C@@H]1CN(C)C(=O)NC1CCCC1`, 66.9% (inactive); that for `COc1cccc(S(=O)(=O)N2CCCCN3[C@H](CO)[C@H](c4ccc(C#CC5CC5)cc4)[C@H]3C2)c1`, 102% (active).

`Cc1cccc(-c2ccc([C@@H]3[C@@H](CO)N4CCCCN(S(=O)(=O)c5cccs5)C[C@H]34)cc2)c1`: the inhibition is 94.4% (inactive). The result for `CS(=O)(=O)N1[C@@H](C#N)[C@H](c2ccc(C#CC3CCCCC3)cc2)[C@@H]1CO` reads 35.7% (inactive). The result for `C[C@H]1CN([C@@H](C)CO)C(=O)c2cc(C#CC3CCCCC3)cnc2O[C@H]1CN(C)S(=O)(=O)c1ccccc1` reads 77% (inactive); that for `O=C(Nc1ccc2c(c1)[C@@H]1C[C@H](CC(=O)N3CCOCC3)O[C@@H](CO)[C@@H]1O2)c1ccc2c(c1)OCO2`, 6.38% (inactive). The result for `CC(=O)N1[C@H](CNC(=O)C2CC2)[C@@H](c2ccc(-c3cccc(F)c3)cc2)[C@@H]1CO` reads -2.15% (inactive); that for `COc1ccc(-c2ccc([C@H]3[C@H]4CN(C(=O)c5ccc6c(c5)OCO6)CCCCN4[C@H]3CO)cc2)cc1`, 50.5% (inactive); that for `CC(C)NC(=O)Nc1ccc2c(c1)C(=O)N([C@@H](C)CO)C[C@H](C)[C@H](CN(C)S(=O)(=O)c1ccc(Cl)cc1)OCCCC[C@H](C)O2`, 99.7% (active).

In the case of `COc1ccc(S(=O)(=O)N2CCCCN3[C@H](CO)[C@@H](c4ccc(C#CC(C)C)cc4)[C@H]3C2)cc1`, the inhibition is 79.7% (inactive). The result for `Cc1ccc(-c2ccc3c(c2)O[C@H](CN(C)C)[C@@H](C)CN([C@H](C)CO)S3(=O)=O)cc1` reads 41.9% (inactive); that for `CCCNC(=O)N1[C@@H]2c3cccc(=O)n3C[C@H]1[C@H](CO)[C@H]2C(=O)NCC(F)(F)F`, 23.3% (inactive). For `C[C@H](CO)N1C[C@H](C)[C@H](CN(C)Cc2cccnc2)Oc2cc(C#CC3CCCC3)ccc2S1(=O)=O`, the inhibition is 82.9% (inactive). The result for `COc1ccc(CN(C)C[C@H]2Oc3ccc(NS(=O)(=O)c4ccc(Cl)cc4)cc3CC(=O)N([C@@H](C)CO)C[C@H]2C)cc1` reads 33.6% (inactive); that for `C[C@@H]1CN([C@@H](C)CO)C(=O)c2cc(NC(=O)Nc3cccc4ccccc34)ccc2O[C@H]1CN(C)Cc1ccc(Oc2ccccc2)cc1`, 106% (active). The result for `C[C@@H]1CCCCO[C@@H](CN(C)Cc2ccccc2)[C@H](C)CN([C@H](C)CO)C(=O)c2cc(NC(=O)Nc3cccc4ccccc34)ccc2O1` reads 110% (active); that for `CN(C)CC#Cc1ccc([C@H]2[C@H]3CN(S(=O)(=O)c4ccccc4F)CCCCN3[C@H]2CO)cc1`, 8.03% (inactive); that for `COc1ccc(S(=O)(=O)N(C)C[C@H]2OCCCC[C@H](C)Oc3ccc(NS(=O)(=O)c4ccc(F)cc4)cc3C(=O)N([C@@H](C)CO)C[C@@H]2C)cc1`, 54% (inactive). `C[C@@H]1CCCCO[C@@H](CN(C)Cc2ccc(C(F)(F)F)cc2)[C@@H](C)CN([C@H](C)CO)C(=O)c2cc(NC(=O)Nc3ccccc3)ccc2O1`: the inhibition is 64.3% (inactive).

As for `C[C@H](CO)N1C[C@H](C)[C@@H](CN(C)S(=O)(=O)c2ccccc2F)Oc2ncc(C#Cc3ccccc3F)cc2C1=O`, the inhibition was 93.7% (inactive).

On to `Cc1ccc(S(=O)(=O)N(C)C[C@@H]2OCCCC[C@@H](C)Oc3ccc(NS(=O)(=O)c4ccc(F)cc4)cc3C(=O)N([C@H](C)CO)C[C@H]2C)cc1`, for which the inhibition was 76.8% (inactive). The result for `C[C@@H]1CN([C@H](C)CO)C(=O)CCCn2nncc2CO[C@@H]1CN(C)Cc1ccc(C(=O)Nc2ccccc2N)cc1` reads 59.4% (inactive); that for `C[C@@H]1CN([C@H](C)CO)S(=O)(=O)c2ccc(-c3cccc(F)c3)cc2O[C@H]1CN(C)S(=O)(=O)c1ccc(F)cc1`, 74.9% (inactive); that for `C[C@@H]1CN([C@H](C)CO)C(=O)c2cccc(NC(=O)c3ccc(-c4nccs4)cc3)c2O[C@@H]1CN(C)C(=O)Nc1ccc(C(F)(F)F)cc1`, 53% (inactive).

As to `C[C@H](CO)N1C[C@H](C)[C@@H](CN(C)Cc2ccc(C(=O)Nc3ccccc3N)cc2)Oc2c(NC(=O)c3ccc(-c4nccs4)cc3)cccc2C1=O`, the inhibition was 60.5% (inactive).

`C[C@@H]1CN([C@@H](C)CO)C(=O)c2cc(C#CC3CCCCC3)cnc2O[C@H]1CN(C)S(=O)(=O)c1ccccc1`: the inhibition is 85.8% (inactive).
